# Assay results collected from several papers.
# Lines come from different studies, so protocols differ.
# Cell line: U-937
# Effect on: cell growth or viability
Structure (SMILES),technique,time,IC50
CCC[C@H](Nc1nc(-c2ccc(NC(=O)NCC)c(OC)c2)ncc1C)c1cccnc1,fluorescence,72 h,33.1 nM
CCCCCCCCC1=CC2C=CC=CC1C2C1CCCCC1=O (stereo not drawn),flow cytometry,,84 nM
CC(C)C[C@H](NC(=O)[C@H](Cc1ccccc1)NC(=O)c1cnccn1)B(O)O,ATP luminescence,,4.4 nM
O=C1CCCCC1C1C2C=CC=CC1/C(=C/c1ccccc1)C2 (stereo not drawn),flow cytometry,,77 nM
COc1cc(Nc2nccc(-c3cnn4nc(OC)ccc34)n2)cc(C(F)(F)F)c1,ATP luminescence,,210 nM
C#CCSc1nc(Sc2nnnn2-c2ccccc2)c2nnn(Cc3ccc(OC)cc3)c2n1,MTS,6 days,3230 nM
Nc1nc(Nc2ccc3c(c2)CC[C@@H](N2CCCC2)CC3)nn1-c1cc2c(nn1)-c1ccccc1CCC2,trypan blue,72 h,1450 nM
COc1cc(-c2ncn(/C=C\C(=O)OC(C)C)n2)cc(C(F)(F)F)c1,,72 h,223 nM
COc1cc2nccc(Oc3ccc(NC(=O)C4(C(=O)Nc5ccc(F)cc5)CC4)cc3)c2cc1OC,trypan blue,72 h,2990 nM
CC(C)[C@H](N)C(=O)N1CCC[C@H]1B(O)O,ATP luminescence,48 h,> 60000 nM
CC(=O)O[C@H]1C(=O)[C@@]2(C)[C@H]([C@H](OC(=O)c3ccccc3)[C@]3(O)C[C@H](OC(=O)[C@H](O)[C@@H](NC(=O)c4ccccc4)c4ccccc4)C(C)=C1C3(C)C)[C@]1(OC(C)=O)CO[C@@H]1C[C@@H]2O,,72 h,2.7 nM
CC(=O)OCCC1=CC2C=CC=CC1C2C1CCCCC1=O (stereo not drawn),flow cytometry,,167 nM
N[C@@H](CC(=O)N1CCN(C(c2ccc(F)cc2)c2ccc(F)cc2)CC1)C(=O)N1Cc2ccccc2C1,ATP luminescence,48 h,27400 nM
CC[C@]1(O)C[C@H]2CN(CCc3c([nH]c4ccccc34)[C@@](C(=O)OC)(c3cc4c(cc3OC)N(C=O)[C@H]3[C@@](O)(C(=O)OC)[C@H](OC(C)=O)[C@]5(CC)C=CCN6CC[C@]43[C@@H]65)C2)C1,fluorescence,72 h,7.6 nM
CCOC(=O)CCC1=CC2C=CC=CC1C2C1CCCCC1=O (stereo not drawn),flow cytometry,,51 nM
